Laboratory results as given in ChEMBL document CHEMBL1140339, “Spiro and dispiro-1,2,4-trioxolanes as antimalarial peroxides: charting a workable structure-activity relationship using simple prototypes” (J Med Chem, 2005).
Values after ≈ are worked out from the molar mass of the structure shown.

Columns and labels:
Mus musculus [1] = assay: Antimalarial activity (10 mg/kg, peroral) given 1 day post infection of mice (Mus musculus) with Plasmodium berghei is its ability to reduce parasitaemia on day 3 post infection; format: functional
Summary of the method: (§1)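 P. berghei-infected MORO mice, groups of three, treated 1 day postinfection with a single dose (100 or 10 mg/kg, po or sc) dissolved or suspended in 3% ethanol/7% Tween-80. Activity is percent reduction in parasitemia on day 3 postinfection versus untreated controls. Survival time is compared with an untreated control group. Individual measurements generally differed by less than 10%.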

Mus musculus [2] = assay: Antimalarial activity (10 mg/kg, subcutaneously) given 1 day post infection of mice (Mus musculus) with Plasmodium berghei is its ability to reduce parasitemia on day 3 post infection; format: functional; summary of the method: as §1
Plasmodium falciparum [3] = assay: In vitro inhibition of chloroquine-resistant Plasmodium falciparum K1; format: functional, organism-based
Plasmodium falciparum [4] = assay: In vitro inhibition of chloroquine-sensitive Plasmodium falciparum NF54; format: functional, organism-based
Mus musculus [5] = assay: Survival of mice to 30-day postinfection with Plasmodium berghei upon 10 mg/kg peroral dose was determined; format: functional; conditions: route oral; summary of the method: as §1
Mus musculus [6] = assay: Survival of mice to 30-day postinfection with Plasmodium berghei upon 10 mg/kg upon subcutaneous dose was determined; format: functional; summary of the method: as §1
Mus musculus [7] = assay: Antimalarial activity (100 mg/kg, peroral) given 1 day post infection of mice (Mus musculus) with Plasmodium berghei is its ability to reduce parasitaemia on day 3 post infection; format: functional; summary of the method: as §1
Mus musculus [8] = assay: Antimalarial activity (100 mg/kg, subcutaneously) given 1 day post infection of mice (Mus musculus) with Plasmodium berghei is its ability to reduce parasitemia on day 3 post infection; format: functional; summary of the method: as §1
Mus musculus [9] = assay: Survival of mice to 30-day postinfection with Plasmodium berghei upon 100 mg/kg peroral dose was determined; format: functional; conditions: route oral; summary of the method: as §1
Mus musculus [10] = assay: Survival of mice to 30-day postinfection with Plasmodium berghei upon 100 mg/kg upon subcutaneous dose was determined; format: functional; summary of the method: as §1
Mus musculus [11] = assay: Effective dose required to reduce the parasitemia in mice when compound administered with Tween-80 after 3 day postinfection; format: functional
Mus musculus [12] = assay: Effective dose required to reduce the parasitemia in mice when compound administered with SSV after 3 day postinfection; format: functional
Mus musculus [13] = species: Mus musculus; assay: Effective dose required to reduce the parasitemia in mice by suppressive test after 4 day postinfection; format: functional
Summary of the method: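 Peters 4-day suppressive test in P. berghei-infected mice with multiple daily oral doses. ED50/ED90 are given in (mg/kg)/day.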

Row | Compound | Reduction (Mus musculus [1]) | Reduction (Mus musculus [2]) | IC50 (Plasmodium falciparum [3]) | IC50 (Plasmodium falciparum [4]) | Survival (Mus musculus [5]) | Survival (Mus musculus [6]) | Survival (Mus musculus [10]) | other results
1 | CC1(C)CC(C)(C)CC2(C1)OOC1(O2)C2CC3CC(C2)CC1C3 (centres undefined) | 88% | 99.9% | 0.0031 µg/mL (≈ 0.00967 µM) | 0.005 µg/mL (≈ 0.0156 µM) | 7 days | 97 days | – | –
2 | C1C2CC3CC1CC(C2)C31OOC2(O1)C1CC3CC(C1)CC2C3 (centres undefined) | – | – | 0.95 µg/mL (≈ 3 µM) | 0.779 µg/mL (≈ 2.46 µM) | – | – | 5.3 days | Reduction (Mus musculus [7]): 0%; Reduction (Mus musculus [8]): 0%; Survival (Mus musculus [9]): 5.3 days
3 | C1CCC2(CC1)OOC1(CCCCC1)O2 | – | – | 0.1 µg/mL (≈ 0.471 µM) | 0.504 µg/mL (≈ 2.37 µM) | – | – | 5.3 days | Reduction (Mus musculus [7]): 0%; Reduction (Mus musculus [8]): 0%; Survival (Mus musculus [9]): 5.3 days
4 | CC1(C)COC2(CCC3(CC2)OOC2(CC(C)(C)CC(C)(C)C2)O3)OC1 | 0% | 0% | – | – | 5.7 days | 5.7 days | – | –
5 | c1ccc(CC2(Cc3ccccc3)OOC3(O2)C2CC4CC(C2)CC3C4)cc1 (centres undefined) | 88% | 99.7% | 0.0031 µg/mL (≈ 0.00823 µM) | 0.003 µg/mL (≈ 0.00797 µM) | 6.7 days | 8 days | – | –
6 | O=C1CCC2(CC1)OOC1(CCCCC1)O2 | – | – | 0.015 µg/mL (≈ 0.0663 µM) | 0.039 µg/mL (≈ 0.172 µM) | – | – | 5 days | Reduction (Mus musculus [7]): 0%; Reduction (Mus musculus [8]): 0%; Survival (Mus musculus [9]): 5 days
7 | C1CCC2(CC1)COC1(O2)C2CC3CC(C2)CC1C3 (centres undefined) | – | – | > 1 µg/mL | > 1 µg/mL | – | – | 5.6 days | Reduction (Mus musculus [7]): 0%; Reduction (Mus musculus [8]): 0%; Survival (Mus musculus [9]): 5.6 days
8 | CC(C)C1CCC2(CC1)OOC1(O2)C2CC3CC(C2)CC1C3 (centres undefined) | 99% | 9.89% | 0.0014 µg/mL (≈ 0.00457 µM) | 0.002 µg/mL (≈ 0.00653 µM) | 7.3 days | 9 days | – | –
9 | Fc1ccc(C2(c3ccc(F)cc3)OOC3(CCC(c4ccccc4)CC3)O2)cc1 (centres undefined) | 0% | 0% | – | – | 5.3 days | 5.7 days | – | –
10 | CC1(C)COC2(CCC3(CC2)OOC2(O3)C3CCCC2CCC3)OC1 (centres undefined) | 1% | 6% | 0.041 µg/mL (≈ 0.116 µM) | 0.049 µg/mL (≈ 0.139 µM) | 5 days | 5.3 days | – | –
11 | C1CC2(CCO1)OOC1(O2)C2CC3CC(C2)CC1C3 (centres undefined) | 35% | 99.6% | – | – | 6 days | – | 7.7 days | –
12 | CCCC1CCC2(CC1)OOC1(O2)C2CC3CC(C2)CC1C3 (centres undefined) | – | – | 0.0011 µg/mL (≈ 0.00359 µM) | 0.0021 µg/mL (≈ 0.00685 µM) | 8.4 days | 16.5 days | – | –
13 | C1CCCCCC2(CCCCC1)OOC1(O2)C2CC3CC(C2)CC1C3 (centres undefined) | – | 90% | – | – | 7.4 days | – | 7 days | –
14 | O=S1(=O)CCC2(CC1)OOC1(O2)C2CC3CC(C2)CC1C3 (centres undefined) | 77% | 97% | – | – | 7 days | 7.3 days | – | –
15 | CC(C)(C)C1CCC2(CC1)OOC1(O2)C2CC3CC(C2)CC1C3 (centres undefined) | 0% | 0% | 0.063 µg/mL (≈ 0.197 µM) | 0.084 µg/mL (≈ 0.262 µM) | 5 days | 5.3 days | – | –
16 | OC1CCC2(CC1)OOC1(O2)C2CC3CC(C2)CC1C3 (centres undefined) | 79% | 91% | – | – | 6.7 days | 8.7 days | – | –
17 | c1ccc(C2(c3ccccc3)CCC3(CC2)OOC2(O3)C3CC4CC(C3)CC2C4)cc1 (centres undefined) | 0% | 0% | 0.042 µg/mL (≈ 0.101 µM) | 0.06 µg/mL (≈ 0.144 µM) | 5.3 days | 5.7 days | – | –
18 | C1CCC2(CC1)OCC1(O2)C2CC3CC(C2)CC1C3 (centres undefined) | – | – | > 1 µg/mL | > 1 µg/mL | – | – | 5.6 days | Reduction (Mus musculus [7]): 0%; Reduction (Mus musculus [8]): 0%; Survival (Mus musculus [9]): 5.8 days
19 | CC1(C)CCC2(CC1)OOC1(O2)C2CC3CC(C2)CC1C3 (centres undefined) | 80% | – | 0.0023 µg/mL (≈ 0.00787 µM) | 0.0035 µg/mL (≈ 0.012 µM) | 6.7 days | 11.7 days | – | –
20 | c1ccc(C2(c3ccccc3)OOC3(O2)C2CC4CC(C2)CC3C4)cc1 (centres undefined) | 68% | 92% | 0.0023 µg/mL (≈ 0.0066 µM) | 0.0026 µg/mL (≈ 0.00746 µM) | 6 days | 7 days | – | –
21 | CC(C)(C)C1CCC2(CC1)OOC1(CCC(c3ccccc3)CC1)O2 (centres undefined) | – | – | 0.077 µg/mL (≈ 0.224 µM) | 0.062 µg/mL (≈ 0.18 µM) | 0 days | – | – | –
22 | c1ccc(C2CCC3(CC2)OOC2(O3)C3CCCC2CCC3)cc1 (centres undefined) | 0% | 0% | > 0.1 µg/mL | > 0.1 µg/mL | 5 days | 5 days | – | –
23 | C[C@@H]1CC[C@H]2[C@@H](C)C(=O)O[C@@H]3O[C@@]4(C)CC[C@@H]1[C@]32OO4 [ARTEMISININ] | – | – | 0.0016 µg/mL (≈ 0.00567 µM) | – | – | – | 14 days | Reduction (Mus musculus [7]): 98%; Reduction (Mus musculus [8]): >99.99%
24 | C[C@H]1[C@H](OC(=O)CCC(=O)O)O[C@@H]2O[C@@]3(C)CC[C@H]4[C@H](C)CC[C@@H]1[C@@]24OO3 [ARTESUNATE] | 65% | 65% | – | – | 6.8 days | 6.8 days | – | ED50 (Mus musculus [11]): 5 (mg/kg)/day; ED90 (Mus musculus [11]): 13 (mg/kg)/day; ED50 (Mus musculus [12]): 5.9 (mg/kg)/day; ED90 (Mus musculus [12]): 21 (mg/kg)/day; ED50 (Mus musculus [13]): 2.4 (mg/kg)/day; ED90 (Mus musculus [13]): 13 (mg/kg)/day
25 | CCN(CC)CCCC(C)Nc1ccnc2cc(Cl)ccc12 (centres undefined) [CHLOROQUINE] | – | – | – | – | – | – | – | ED50 (Mus musculus [12]): 1.9 (mg/kg)/day; ED90 (Mus musculus [12]): 4.2 (mg/kg)/day
